Test results published in ChEMBL document CHEMBL3352248, “Converting potent indeno[1,2-b]indole inhibitors of protein kinase CK2 into selective inhibitors of the breast cancer resistance protein ABCG2” (J Med Chem, 2015).
Calls of active or inactive are those of the source. No cut-off for these calls is given here.

Assays:
[1] = biological target: T1, Broad substrate specificity ATP-binding cassette transporter ABCG2 (Homo sapiens, UniProt Q9UNQ0); experiment: Inhibition of ABCG2 (unknown origin) expressed in HEK293 cells assessed as reduction in mitoxantrone efflux after 30 mins by FACS method; assay type: cell-based
T1 sequence (Q9UNQ0 whole entry): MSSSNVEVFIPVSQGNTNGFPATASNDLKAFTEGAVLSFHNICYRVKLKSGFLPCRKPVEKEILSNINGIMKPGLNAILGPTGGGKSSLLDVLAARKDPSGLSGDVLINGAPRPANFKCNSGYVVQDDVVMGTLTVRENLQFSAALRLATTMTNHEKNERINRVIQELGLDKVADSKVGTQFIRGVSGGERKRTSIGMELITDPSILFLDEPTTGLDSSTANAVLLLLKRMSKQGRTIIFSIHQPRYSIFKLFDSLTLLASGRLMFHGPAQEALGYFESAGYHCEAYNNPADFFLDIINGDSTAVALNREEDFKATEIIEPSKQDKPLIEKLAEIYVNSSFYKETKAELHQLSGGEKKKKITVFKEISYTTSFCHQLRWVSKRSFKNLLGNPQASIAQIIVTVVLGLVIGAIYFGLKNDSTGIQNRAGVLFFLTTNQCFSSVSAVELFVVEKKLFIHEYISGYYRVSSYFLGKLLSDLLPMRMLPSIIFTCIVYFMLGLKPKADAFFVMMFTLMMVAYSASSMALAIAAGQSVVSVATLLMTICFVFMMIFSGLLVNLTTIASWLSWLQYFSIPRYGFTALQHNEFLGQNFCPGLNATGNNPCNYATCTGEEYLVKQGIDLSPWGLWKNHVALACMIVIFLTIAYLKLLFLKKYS
How it was run: (§1)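 HEK293 cells stably transfected with ABCG2 (kept in 0.75 mg/mL G418) were seeded at 1.0 × 10^5/well and grown 72 h. They were then exposed to 5 μM mitoxantrone for 30 min at 37 °C with or without compound, washed and trypsinized. Intracellular fluorescence was read by flow cytometry (FL4, ≥10,000 events).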

ABCG2 [2] = biological target: T2, ABCG2 (Homo sapiens, UniProt Q9UNQ0); experiment: Inhibition of ABCG2 (unknown origin) expressed in HEK293 cells assessed as reduction in mitoxantrone efflux at 10 uM after 30 mins by FACS method; assay type: cell-based; settings: HEK293 cells expressing ABCG2, probe mitoxantrone; how it was run: as §1
T2 sequence (Q9UNQ0 whole entry): T1 sequence (Q9UNQ0 whole entry)

[3] = Intrinsic cytotoxicity against HEK293 cells assessed as reduction in cell viability after 72 hrs by MTT assay; assay type: cell-based; settings: human, read-out: IG50
How it was run: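 Wild-type HEK293 cells were seeded at 1 × 10^4/well, incubated overnight, then treated with compound (0–250 μM) for 72 h. MTT at 0.5 mg/mL was added for 4 h at 37 °C. Formazan was dissolved in DMSO/ethanol 1:1, and absorbance was read at 570 nm minus 690 nm to give IG50.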

HEK293 = experiment: Selectivity index, ratio of IC50 for human recombinant CK2a1/CK2b holoenzyme expressed in Escherichia coli BL21(DE3) to IC50 for ABCG2 (unknown origin) expressed in HEK293 cells
Casein kinase II = Casein kinase II (Homo sapiens, UniProt P19784+P67870+P68400); experiment: Inhibition of human recombinant CK2a1/CK2b holoenzyme expressed in Escherichia coli BL21(DE3) pre-incubated for 10 mins before substrate addition by capillary electrophoresis based assay
Sequence of Casein kinase II (P67870 whole entry): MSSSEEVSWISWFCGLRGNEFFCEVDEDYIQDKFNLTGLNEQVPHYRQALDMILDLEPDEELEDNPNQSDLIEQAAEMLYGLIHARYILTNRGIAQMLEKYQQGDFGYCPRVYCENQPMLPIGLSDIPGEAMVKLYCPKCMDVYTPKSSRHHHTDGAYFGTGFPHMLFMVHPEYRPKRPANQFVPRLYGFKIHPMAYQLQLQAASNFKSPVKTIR
Sequence of Casein kinase II (P68400 whole entry): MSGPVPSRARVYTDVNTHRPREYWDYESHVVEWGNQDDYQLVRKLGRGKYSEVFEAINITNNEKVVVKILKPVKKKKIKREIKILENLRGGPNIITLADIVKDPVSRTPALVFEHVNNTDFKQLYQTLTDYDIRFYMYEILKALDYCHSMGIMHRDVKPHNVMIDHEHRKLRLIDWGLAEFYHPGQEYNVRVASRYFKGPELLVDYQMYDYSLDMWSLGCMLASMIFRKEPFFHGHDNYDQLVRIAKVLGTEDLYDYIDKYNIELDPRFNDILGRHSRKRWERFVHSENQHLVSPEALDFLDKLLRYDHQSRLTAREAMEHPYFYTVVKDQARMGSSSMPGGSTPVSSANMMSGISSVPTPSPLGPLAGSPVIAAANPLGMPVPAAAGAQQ
Sequence of Casein kinase II (P19784 whole entry): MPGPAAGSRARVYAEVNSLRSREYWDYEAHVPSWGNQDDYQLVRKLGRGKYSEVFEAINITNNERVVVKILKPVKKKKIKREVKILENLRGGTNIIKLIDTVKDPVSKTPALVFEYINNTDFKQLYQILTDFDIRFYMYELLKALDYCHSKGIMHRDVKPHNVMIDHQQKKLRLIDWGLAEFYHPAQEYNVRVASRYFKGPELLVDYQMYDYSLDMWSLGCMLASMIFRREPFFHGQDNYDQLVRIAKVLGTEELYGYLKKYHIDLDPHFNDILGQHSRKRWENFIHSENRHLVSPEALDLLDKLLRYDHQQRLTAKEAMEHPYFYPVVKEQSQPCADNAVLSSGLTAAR

ABCG2 [4] = experiment: Selectivity index, ratio of IC50 for intrinsic cytotoxicity against HEK293 cells to IC50 for ABCG2 (unknown origin) expressed in HEK293 cells; assay type: toxicity, cell-based; settings: human, HEK293 cells expressing ABCG2, read-out: Selectivity Index
MCF7 [5] = experiment: Inhibition of cell proliferation of human MCF7 cells assessed as DNA synthesis at 100 uM after 24 hrs by EdU-click assay; assay type: functional, cell-based
How it was run: (§2)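 MCF-7 cells were grown in RPMI 1640 GlutaMax plus 10% FCS, seeded 5.0 × 10^4/well and incubated overnight. They were then exposed to inhibitor at 20 or 100 μM for 24 or 48 h (37 °C, 5% CO2), with 1% DMSO as control. EdU was incorporated and click-coupled to TAMRA azide, with Hoechst counterstain. Microscope counts gave TAMRA-positive nuclei as a percentage of total nuclei. Values are the mean (±SD) of four assays.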

MCF7 [6] = experiment: Induction of cell death in human MCF7 cells assessed as viable cell level at 20 to 100 uM after 24 hrs by Hoechst 33258 staining based fluorescence assay; assay type: functional
How it was run: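 MCF-7 cells grown in RPMI 1640 GlutaMax with 10% fetal calf serum, seeded at 5.0 × 10^4 cells/well and left overnight. Medium then replaced with fresh medium holding inhibitor at 20 or 100 μM, with 1% DMSO as control, for 24 h at 37 °C, 5% CO2. Nuclei stained with Hoechst 33258 (3 μg/mL in methanol, 30 min, room temperature, dark). Total cells counted and nuclear morphology examined by fluorescence microscopy.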

MCF7 [7] = experiment: Inhibition of cell proliferation of human MCF7 cells assessed as DNA synthesis at 20 uM after 24 hrs by EdU-click assay; assay type: functional; design: scale not given: the % may be the effect or the level left; how it was run: as §2
MCF7 [8] = experiment: Induction of cell damage in human MCF7 cells at 20 to 100 uM after 24 hrs by Hoechst 33258 staining based fluorescence assay; assay type: functional
How it was run: (§3)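 MCF-7 cells in RPMI 1640 GlutaMax with 10% FCS, seeded 5.0 × 10^4 per well and left overnight. Medium was replaced with inhibitor at 20 or 100 μM, with 1% DMSO as control, for 24 h at 37 °C, 5% CO2. Nuclei were stained with Hoechst 33258 (3 μg/mL in methanol) for 30 min at room temperature in the dark and examined by fluorescence microscopy (DAPI filter) for nuclear morphology.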

MCF7 [9] = experiment: Induction of apoptosis in human MCF7 cells assessed as reduction in nuclear size at 20 to 100 uM after 24 hrs by Hoechst 33258 staining based fluorescence assay; assay type: functional, cell-based
How it was run: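 MCF-7 cells grown in RPMI 1640 GlutaMax with 10% fetal calf serum, seeded 5.0 × 10^4 cells/well and incubated overnight. Medium then replaced with medium containing compound at 20 or 100 μM; 1% DMSO as control. Incubation 24 h at 37 °C, 5% CO2. Nuclei stained with Hoechst 33258 (3 μg/mL in methanol), 30 min at room temperature in the dark. Nuclear morphology examined by fluorescence microscopy.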

MCF7 [10] = experiment: Inhibition of cell proliferation of human MCF7 cells assessed as DNA synthesis at 20 uM after 48 hrs by EdU-click assay; assay type: functional; design: scale not given: the % may be the effect or the level left; how it was run: as §2
MCF7 [11] = experiment: Induction of apoptosis in human MCF7 cells assessed as chromatin condensation at 20 to 100 uM after 24 hrs by Hoechst 33258 staining based fluorescence assay; assay type: functional, cell-based; settings: in the assay text read “100 uM” for “20 to 100 uM”; how it was run: as §3

Structure (SMILES) | IC50 [1] [µM] | inhibition at 0.5 h, 10 µM (ABCG2 [2]) [%] | CC50 at 72 h [3] [µM] | Ratio IC50 (HEK293) | IC50 (Casein kinase II) [µM] | selectivity ratio (ABCG2 [4]) | further results
CC(C)n1c2c(c3c1-c1ccccc1C3=O)C(=O)CCC2 | 35 | 15 | – | – | – | – | –
COc1ccc2c3c([nH]c2c1)[C@H](CC(C)C)N1C(=O)[C@H](CCC(=O)OC(C)(C)C)NC(=O)[C@@H]1C3 | – | – | 32 | – | – | – | –
CCc1c2c(nc3ccc(O)cc13)-c1cc3c(c(=O)n1C2)COC(=O)[C@]3(O)CC [7-ETHYL-10-HYDROXYCAMPTOTHECIN] | – | – | 0.005 | – | – | – | –
COc1ccc2[nH]cc(CCNC(=O)c3cc(=O)c4c(OCc5ccc(Br)cc5)cccc4o3)c2c1 | 0.13 | 98 | 96 | – | – | – | –
COc1ccc(CCn2c3c(c4c2-c2ccccc2C4=O)C(=O)CCC3)cc1 | 0.7 | 131 | 68.5 | 6 | – | – | –
O=C1CCCc2c1c1c(n2CCCc2ccccc2)-c2ccccc2C1=O | 0.79 | 83 | > 100 | 8 | 6 | > 127 | –
CC1CCc2c(c3c(n2C(C)C)-c2ccccc2C3=O)C1=O (stereo unspecified) | 20 | 40 | – | – | – | – | –
CC1CC(=O)c2c3c(n(Cc4ccccc4)c2C1)-c1ccccc1C3=O (stereo unspecified) | 15 | 33 | – | 2 | 35 | – | –
O=C1CC(c2ccccc2)Cc2c1c1c(n2CCc2ccccc2)-c2ccccc2C1=O (stereo unspecified) | 0.49 | 83 | 20.1 | 30 | 15 | 41 | –
COc1ccccc1CCn1c2c(c3c1-c1ccccc1C3=O)C(=O)CCC2 | 0.21 | 106 | 27.2 | 7 | 1.4 | 130 | –
O=C1CCCc2c1c1c(n2Cc2ccccc2)-c2ccccc2C1=O | 30 | 18 | – | 0.5 | 15 | – | –
CC(C)=CCOc1cccc2c1-c1c(c3c(n1C(C)C)CCCC3=O)C2=O | 1.6 | 60 | 31 | – | – | – | inhibition (MCF7 [5]): Active; Activity (MCF7 [6]): 10%; Activity (MCF7 [7]): 14%; Activity (MCF7 [8]): Active; Activity (MCF7 [9]): Active; Activity (MCF7 [10]): 1.3%; Activity (MCF7 [11]): Active
CC1CC(=O)c2c3c(n(C(C)C)c2C1)-c1ccccc1C3=O (stereo unspecified) | 4.1 | 65 | – | – | – | – | –
O=C1CCCc2c1c1c(n2CCc2ccccc2)-c2ccccc2C1=O | 0.43 | 100 | 30.7 | 16 | 7 | 71 | –
O=C1c2c(O)ccc(O)c2C(=O)c2c(NCCNCCO)ccc(NCCNCCO)c21 [MITOXANTRONE] | – | – | 0.009 | – | – | – | –
COc1cccc(CCn2c3c(c4c2-c2ccccc2C4=O)C(=O)CCC3)c1 | 0.31 | 78 | 12.7 | 16 | 5.1 | 41 | –
O=C1CC(c2ccccc2)Cc2c1c1c(n2Cc2ccccc2)-c2ccccc2C1=O (stereo unspecified) | 0.96 | 68 | 16.9 | – | 55 | 18 | –
CC1CC(=O)c2c3c(n(CCc4ccccc4)c2C1)-c1ccccc1C3=O (stereo unspecified) | 0.23 | 100 | > 100 | 11 | – | – | –
CC(C)=CCOc1cccc2c1C(=O)c1c3c(n(C(C)C)c1-2)CCCC3=O | 3 | 74 | – | – | – | – | –
CC(C)n1c2c(c3c1-c1ccccc1C3=O)C(=O)C(Cc1ccccc1)(Cc1ccccc1)CC2 | 0.61 | 90 | 6 | 18 | 11 | 10 | –
